pIC50: −log10 of the molar value. Converted amounts (≈) assume the structure as drawn.

Data set [1] deals with Tobacco mosaic virus. The data set can be described thus: Antiviral activity against TMV strain U1 infected in Nicotiana glutinosa leaves assessed as decrease in number of local leaf lesions incubated with virus for 30 mins prior to inoculation on leaves measured 3 to 4 days post-viral infection by half-leaf method. The data set is classed as functional, organism-based. The gist of the method:
(§1)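 Half-leaf assay on N. glutinosa. TMV U1 was multiplied in N. tabacum cv. K326, purified, and set to 20 mg/mL by UV absorbance at 260 nm. Compounds were dissolved in DMSO and diluted with water. Virus and compound were mixed for 30 min and applied to the left leaf half; the right half got virus plus matched DMSO. Ningnanmycin served as positive control. Three leaf blades per compound. Inhibition % = (C−T)/C×100 from mean local lesion counts.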

Data set [2] can be described thus: Cytotoxicity against human C8166 cells assessed as inhibition of cell viability after 3 days by MTT assay. In kind it is cell-based. The gist of the method: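 C8166 cells tested with the MTT method. Cytotoxicity reported as CC50. Azidothymidine ran alongside as positive control.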
In general terms: Tetrazolium assays rely on reduction of a dye to a coloured formazan, in cell work by metabolically active cells.

For data set [3], the system named is Human immunodeficiency virus 1. Kind of data set: Antiviral activity against HIV-1 3B infected in human C8166 cells assessed as inhibition of syncytia formation after 3 days. The data set is classed as functional, organism-based. The note with it: Human immunodeficiency virus 1, 3B, C8166, 72 h.
Data set [4] in a line: Therapeutic index, ratio of CC50 for human C8166 cells to EC50 for HIV-1 3B infected in human C8166 cells. The data set is classed as cell-based. The note with it: C8166 cells (CC50) and HIV-1 3B infected C8166 cells (EC50). An outline of the steps: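 CC50 came from MTT cytotoxicity on C8166 cells. EC50 came from inhibition of HIV-1 cytopathic effect in C8166 cells. Azidothymidine was the positive control. The index is CC50 divided by EC50.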

Data set [5] deals with Tobacco mosaic virus. The data set can be described thus: Antiviral activity against TMV strain U1 infected in Nicotiana glutinosa leaves assessed as decrease in number of local leaf lesions at 20 uM incubated with virus for 30 mins prior to inoculation on leaves measured 3 to 4 days post-viral infection by half-leaf method. In kind it is functional. An outline of the steps:
as §1

For data set [6], the system named is Tobacco mosaic virus. Kind of data set: Antiviral activity against TMV strain U1 infected in compound-pretreated Nicotiana glutinosa leaves assessed as inhibition of viral infection at 20 uM incubated with leaf for 6 hrs prior to viral inoculation. The data set is classed as functional. The gist of the method:
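Protection assay with TMV U1 on tobacco leaves. Leaves were pretreated with compound at 20 μM for 6 h before virus inoculation. Compounds were dissolved in DMSO and diluted with water; a DMSO solution served as negative control and ningnanmycin as positive control. Inhibition rates are mean ± SD, n = 3.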

For `C=C(C)[C@H](O)COc1cc(OC)c2c(c1)C(=O)c1c(O)ccc(O)c1-2` [GRAMNIPHENOL D], the negative logarithm of the IC50 (pIC50) (usually the negative decadic logarithm of the IC50, by convention in mol/L) in the data set on Tobacco mosaic virus [1] was 3.89. Moreover, the CC50 (usually the concentration giving 50% cytotoxicity) at 72 h in data set [2] was greater than 200 µg/mL. The EC50 (in general, the concentration that produces a half-maximal response) in data set [3] was determined as 1.46 µg/mL (≈ 4.26 µM). For the same molecule, in data set [4], the selectivity ratio is greater than 137. In addition, the values for the inhibition at 20 µM in the data set with Tobacco mosaic virus [5] and with Tobacco mosaic virus [6] were 13.3% and 11.4%, respectively.

Turning to `CC1(C)C=Cc2cc3cc(-c4ccc(O)cc4)oc3cc2O1` [GRAMNIPHENOL F], in the data set on Tobacco mosaic virus [1], the pIC50 was 4.39. Further, the CC50 at 72 h in data set [2] is 102 µg/mL (≈ 351 µM). For the same molecule, the EC50 in data set [3] came to 5.22 µg/mL (≈ 17.9 µM). In addition, the selectivity ratio in data set [4] was found to be 19.6. In addition, the inhibition (usually the share of the control response that was lost under treatment) at 20 µM with Tobacco mosaic virus [5] worked out at 35.8%; with Tobacco mosaic virus [6], 33.8%.

With `COc1ccc2c(c1)C=C[C@@H](c1ccc(O)c(C(=O)CCO)c1OC)O2` [GRAMNIPHENOL C], the pIC50 in the data set with Tobacco mosaic virus [1] was 4.68. The CC50 at 72 h in data set [2] is 145 µg/mL (≈ 407 µM). The EC50 in data set [3] is 3.28 µg/mL (≈ 9.2 µM). The selectivity ratio in data set [4] was found to be 44.3. The inhibition at 20 µM in the data set on Tobacco mosaic virus [5] came to 48.2%; in the data set with Tobacco mosaic virus [6] it was 56.3%.

On to `COc1ccc(/C=C/Cc2ccc(O)c(OC)c2OC)cc1O` [CANDENATENIN A], for which the pIC50 with Tobacco mosaic virus [1] is 4.15. The CC50 at 72 h in data set [2] was found to be 145 µg/mL (≈ 459 µM). Also, the EC50 in data set [3] was determined as 3.28 µg/mL (≈ 10.4 µM). Further, the selectivity ratio in data set [4] came to 44.3. In addition, the inhibition at 20 µM in the data set with Tobacco mosaic virus [5] stood at 21.2%; in the data set on Tobacco mosaic virus [6], 24%.

As for `COc1ccc(-c2cc3cc4c(cc3o2)OC(C)(C)C=C4)cc1` [GRAMNIPHENOL G], the pIC50 in the data set on Tobacco mosaic virus [1] is 4.24. In data set [2], the CC50 at 72 h was 88.7 µg/mL (≈ 290 µM). In data set [3], the EC50 worked out at 6.38 µg/mL (≈ 20.8 µM). Also, in data set [4], the selectivity ratio was 13.9. Besides, the inhibition at 20 µM with Tobacco mosaic virus [5] turned out to be 32.1%; in the data set on Tobacco mosaic virus [6] it was 36.1%.

On to `C=C(C)[C@H](O)COc1cc(OC)c2c(c1)C(=O)c1cc(O)cc(O)c1-2` [GRAMNIPHENOL E], for which, in data set [2], the CC50 at 72 h was greater than 200 µg/mL. The EC50 in data set [3] worked out at 1.58 µg/mL (≈ 4.62 µM). The selectivity ratio in data set [4] is greater than 127. Moreover, in the data set with Tobacco mosaic virus [5], the inhibition at 20 µM is 7.16%.

As for `Cc1cn([C@H]2C[C@H](N=[N+]=[N-])[C@@H](CO)O2)c(=O)[nH]c1=O` [ZIDOVUDINE], the CC50 at 72 h in data set [2] is greater than 200 µg/mL. Further, in data set [4], the selectivity ratio is greater than 5880.

For `C/C=C/c1cc(OC)c(OC)cc1C(=O)c1cc(OC)c(OC)c(OC)c1` [GRAMNIPHENOL B], the CC50 at 72 h in data set [2] was 134 µg/mL (≈ 361 µM). For the same molecule, the EC50 in data set [3] amounted to 1.27 µg/mL (≈ 3.41 µM). The selectivity ratio in data set [4] is 106.

With `Oc1cc(O)cc(-c2cc3ccc(O)cc3o2)c1` [MORACIN M], the pIC50 with Tobacco mosaic virus [1] was 3.89. The CC50 at 72 h in data set [2] amounted to 57.4 µg/mL (≈ 237 µM). The EC50 in data set [3] was 4.59 µg/mL (≈ 18.9 µM). In addition, the selectivity ratio in data set [4] came to 12.5. Moreover, the inhibition at 20 µM in the data set with Tobacco mosaic virus [5] was 13.2%; in the data set on Tobacco mosaic virus [6] it was 10.2%.

Turning to `CNCC(=O)N[C@@H](CO)C(=O)N[C@H]1[C@H](O)[C@@H](O)[C@H](n2ccc(N)nc2=O)O[C@@H]1C(N)=O` [NINGNANMYCIN], the pIC50 in the data set with Tobacco mosaic virus [1] is 4.37. The inhibition at 20 µM with Tobacco mosaic virus [5] turned out to be 31.8%; in the data set with Tobacco mosaic virus [6], 30%.

With `COc1cc(O)cc2c1-c1c(O)cc(O)cc1C2=O`, the half-maximal cytotoxic concentration (CC50) at 72 h in data set [2] amounted to 86.7 µg/mL (≈ 336 µM). Also, the EC50 in data set [3] was 2.73 µg/mL (≈ 10.6 µM). Also, in data set [4], the selectivity ratio came to 31.8. Further, the inhibition at 20 µM in the data set on Tobacco mosaic virus [5] came to 7.9%.

For the molecule `COc1cc(O)cc2c1-c1c(O)ccc(O)c1C2=O`, in the data set with Tobacco mosaic virus [1], the pIC50 is 4.01. Moreover, the CC50 at 72 h in data set [2] turned out to be 105 µg/mL (≈ 408 µM). In addition, the concentration for a half-maximal effect (EC50) in data set [3] turned out to be 5.47 µg/mL (≈ 21.2 µM). Besides, in data set [4], the selectivity ratio came out at 19.3. The inhibition at 20 µM in the data set with Tobacco mosaic virus [5] was found to be 17.4%; in the data set on Tobacco mosaic virus [6], 16.7%.

The values above are taken from ChEMBL document CHEMBL2331392, “Antiviral phenolic compounds from Arundina gramnifolia” (J Nat Prod, 2013).
